From ChEMBL document CHEMBL1926673, “Synthesis, molecular docking study and antitumor activity of novel 2-phenylindole derivatives” (Eur J Med Chem, 2012)

Columns and labels:
MCF7 = test: Cytotoxicity against human MCF7 cells after 48 hrs by SRB assay; format: functional, cell-based; conditions: MCF7, 48 h
Summary of the method: (§1)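 Cells seeded at 10⁴ per well and allowed to attach for 24 h, then exposed to compounds at 0, 1, 2.5 and 10 (four levels), triplicate wells per dose, for 48 h at 37 C in 5% CO₂. Cells were then fixed, washed and stained with sulforhodamine B. Excess dye was removed with acetic acid, and bound dye was recovered in Tris EDTA buffer. Results are given as IC₅₀.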

MDA-MB-231 = test: Cytotoxicity against human MDA-MB-231 cells after 48 hrs by SRB assay; format: functional, cell-based; conditions: MDA-MB-231, 48 h; summary of the method: as §1

| SMILES | IC50 (MCF7) | IC50 (MDA-MB-231) |
| --- | --- | --- |
| CC(=O)NNC(=O)COc1ccc(-c2cc3ccccc3[nH]2)cc1 | 92.9 nM | – |
| O=C(COc1ccc(-c2cc3ccccc3[nH]2)cc1)NNc1ccccc1 | 28 nM | – |
| NC(=S)NNC(=O)COc1ccc(-c2cc3ccccc3[nH]2)cc1 | 44.7 nM | – |
| COC(=O)Oc1ccc(-c2cc3ccccc3[nH]2)cc1 | 93.6 nM | – |
| O=C(COc1ccc(-c2cc3ccccc3[nH]2)cc1)N(CCO)CCO | 27.5 nM | – |
| Nc1ccc(-c2nnc(COc3ccc(-c4cc5ccccc5[nH]4)cc3)o2)cc1 | 48 nM | – |
| CCOC(=O)COc1ccc(-c2cc3ccccc3[nH]2)cc1 | 102 nM | – |
| CC(=O)N/N=C/c1c(-c2ccc(O)cc2)[nH]c2ccccc12 | 32.3 nM | – |
| NS(=O)(=O)c1ccc(NC(=O)COc2ccc(-c3cc4ccccc4[nH]3)cc2)cc1 | 24.2 nM | – |
| NC(=S)N/N=C/c1c(-c2ccc(O)cc2)[nH]c2ccccc12 | 32 nM | – |
| c1ccc(-c2nnc(COc3ccc(-c4cc5ccccc5[nH]4)cc3)o2)cc1 | 13.7 nM | 18.3 nM |
| Nc1ccc(C(=O)N/N=C/c2c(-c3ccc(O)cc3)[nH]c3ccccc23)cc1 | 3.7 nM | 37.8 nM |
| Cc1cc(C)n(C(=O)COc2ccc(-c3cc4ccccc4[nH]3)cc2)n1 | 43.2 nM | – |
| CN(C)C(=O)COc1ccc(-c2cc3ccccc3[nH]2)cc1 | 34.3 nM | – |
| O=C(COc1ccc(-c2cc3ccccc3[nH]2)cc1)N1CCCC1 | 14.8 nM | 42.2 nM |
| Oc1ccc(-c2[nH]c3ccccc3c2-c2nc3ccccc3[nH]2)cc1 | 23.5 nM | – |
| Cc1cc(NS(=O)(=O)c2ccc(NC(=O)COc3ccc(-c4cc5ccccc5[nH]4)cc3)cc2)no1 | 17.5 nM | 9.56 nM |
| NC(=O)COc1ccc(-c2cc3ccccc3[nH]2)cc1 | 37.6 nM | – |
| O=C1NC(=S)NC(=O)C1=Cc1c(-c2ccc(O)cc2)[nH]c2ccccc12 | 55.1 nM | – |
| Nc1ccccc1C(=O)N/N=C/c1c(-c2ccc(O)cc2)[nH]c2ccccc12 | 17.9 nM | 29.7 nM |
| NNC(=O)COc1ccc(-c2cc3ccccc3[nH]2)cc1 | 20 nM | – |
| O=C(N/N=C/c1c(-c2ccc(O)cc2)[nH]c2ccccc12)c1ccccc1 | 18.7 nM | 28.2 nM |

| SMILES | IC50 (MCF7) | IC50 (MDA-MB-231) |
| --- | --- | --- |
| Cc1cc(-c2ccccc2)nn1C(=O)COc1ccc(-c2cc3ccccc3[nH]2)cc1 | 48.9 nM | – |
| Nc1ccccc1-c1nnc(COc2ccc(-c3cc4ccccc4[nH]3)cc2)o1 | 26 nM | – |
| Oc1ccc(-c2cc3ccccc3[nH]2)cc1 | 71.8 nM | – |
| O=C1NC(=O)C(=Cc2c(-c3ccc(O)cc3)[nH]c3ccccc23)C(=O)N1 | 41.8 nM | – |
| O=C(COc1ccc(-c2cc3ccccc3[nH]2)cc1)Nc1cnccn1 | 36.3 nM | – |
| Oc1ccc(-c2[nH]c3ccccc3c2-c2nc3ccccc3o2)cc1 | 17.5 nM | 15.3 nM |
| Oc1ccc(-c2[nH]c3ccccc3c2-c2ncc[nH]2)cc1 | 28.4 nM | – |
| Oc1ccc(-c2[nH]c3ccccc3c2/C=N/Nc2ccccc2Cl)cc1 | 5.7 nM | 31.6 nM |
| O=C(N/N=C/c1c(-c2ccc(O)cc2)[nH]c2ccccc12)c1ccc(Cl)cc1 | 3.8 nM | 37.2 nM |
| CN/N=C/c1c(-c2ccc(O)cc2)[nH]c2ccccc12 | 17.7 nM | 47.5 nM |
| COC(=O)COc1ccc(-c2cc3ccccc3[nH]2)cc1 | 35 nM | – |
| O=C(COc1ccc(-c2cc3ccccc3[nH]2)cc1)Nc1ccncc1 | 21.1 nM | – |
| Oc1ccc(-c2[nH]c3ccccc3c2/C=N/Nc2ccccc2)cc1 | 6.7 nM | 25.1 nM |
| O=C(N/N=C/c1c(-c2ccc(O)cc2)[nH]c2ccccc12)c1ccc([N+](=O)[O-])cc1 | 1.6 nM | 32.5 nM |
| O=C(COc1ccc(-c2cc3ccccc3[nH]2)cc1)Nc1ccc(S(=O)(=O)Nc2nccs2)cc1 | 7.4 nM | 29 nM |
| O=C(COc1ccc(-c2cc3ccccc3[nH]2)cc1)NCCO | 96.8 nM | – |
| CC1=NN(C(=O)COc2ccc(-c3cc4ccccc4[nH]3)cc2)C(=O)C1 | 31.8 nM | – |
| Oc1ccccc1-c1nnc(COc2ccc(-c3cc4ccccc4[nH]3)cc2)o1 | 39 nM | – |
| COc1ccc2nc(-c3nnc(COc4ccc(-c5cc6ccccc6[nH]5)cc4)o3)ccc2c1 | 22.1 nM | – |
| O=Cc1c(-c2ccc(O)cc2)[nH]c2ccccc12 | 9 nM | 42.2 nM |
| N#CC(C#N)=Cc1c(-c2ccc(O)cc2)[nH]c2ccccc12 | 87.7 nM | – |
| O/N=C/c1c(-c2ccc(O)cc2)[nH]c2ccccc12 | 27.6 nM | – |
